According to ChEMBL document CHEMBL1142864, “Potential cancer chemopreventive in vitro activities of monomeric xanthone derivatives from the marine algicolous fungus Monodictys putredinis” (J Nat Prod, 2007):
Calls of active or inactive are those of the source. The rule behind the calls is not given here.

Tests used:
[1] = Inhibition of beta-naphthoflavone-induced Cyp1A in rat […] cell; format: cell-based
Summary of the method: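 Enzyme source: homogenates of β-naphthoflavone-induced H4IIE rat hepatoma cells. Cyp1A activity measured as dealkylation of 3-cyano-7-ethoxycoumarin to fluorescent 3-cyano-7-hydroxycoumarin, expressed in nmol/min/mg protein. α-Naphthoflavone positive control. Dose-response to IC50; percent inhibition given at 50 µM final concentration.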

[2] = target: Prostaglandin G/H synthase 1 (Homo sapiens) (UniProt P23219); assay: Inhibition of COX1 at 100 uM
Sequence of Prostaglandin G/H synthase 1 (Homo sapiens) (P23219 whole entry): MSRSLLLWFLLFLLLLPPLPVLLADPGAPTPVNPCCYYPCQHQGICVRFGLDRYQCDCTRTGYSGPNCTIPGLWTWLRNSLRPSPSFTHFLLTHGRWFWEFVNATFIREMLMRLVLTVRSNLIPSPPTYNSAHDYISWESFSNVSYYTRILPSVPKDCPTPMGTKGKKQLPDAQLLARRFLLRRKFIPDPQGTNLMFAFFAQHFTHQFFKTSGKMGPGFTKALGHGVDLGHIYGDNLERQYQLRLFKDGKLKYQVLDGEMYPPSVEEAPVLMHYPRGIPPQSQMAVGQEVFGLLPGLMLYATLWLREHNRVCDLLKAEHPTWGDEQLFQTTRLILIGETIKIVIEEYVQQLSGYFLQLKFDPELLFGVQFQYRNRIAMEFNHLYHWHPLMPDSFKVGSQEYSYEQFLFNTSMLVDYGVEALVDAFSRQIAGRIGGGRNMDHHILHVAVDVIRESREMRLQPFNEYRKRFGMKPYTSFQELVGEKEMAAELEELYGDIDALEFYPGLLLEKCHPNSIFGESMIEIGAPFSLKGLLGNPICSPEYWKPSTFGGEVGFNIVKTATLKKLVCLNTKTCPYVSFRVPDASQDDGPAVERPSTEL
Summary of the method: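 COX-1 (prostaglandin G/H synthase) activity followed by oxygen consumption during conversion of arachidonic acid to prostaglandins; single concentration 100 µM; IC50 only if inhibition exceeds 50%.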

[3] = tested on: Cyp1A (Rattus norvegicus); assay: Inhibition of beta-naphthoflavone-induced Cyp1A in rat H4IIE cell at 50 uM; details: H4IIE cells with beta-naphthoflavone-induced Cyp1A
[4] = target: T1, Aromatase (Homo sapiens, UniProt P11511); assay: Inhibition of human recombinant aromatase at 50 uM
T1 sequence (P11511 whole entry): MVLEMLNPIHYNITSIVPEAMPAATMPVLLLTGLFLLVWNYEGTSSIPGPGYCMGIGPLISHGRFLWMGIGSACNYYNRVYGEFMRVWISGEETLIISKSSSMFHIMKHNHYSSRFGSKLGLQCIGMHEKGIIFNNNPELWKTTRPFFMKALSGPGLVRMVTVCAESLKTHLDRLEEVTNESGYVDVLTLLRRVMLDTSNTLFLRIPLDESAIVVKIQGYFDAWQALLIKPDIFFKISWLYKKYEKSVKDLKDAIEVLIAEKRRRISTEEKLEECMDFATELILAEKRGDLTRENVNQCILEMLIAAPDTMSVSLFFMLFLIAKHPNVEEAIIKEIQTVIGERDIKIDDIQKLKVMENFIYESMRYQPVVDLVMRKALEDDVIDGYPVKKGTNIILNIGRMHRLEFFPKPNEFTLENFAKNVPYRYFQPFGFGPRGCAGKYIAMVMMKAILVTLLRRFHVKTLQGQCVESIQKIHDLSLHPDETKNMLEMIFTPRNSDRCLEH

[5] = DPPH radical scavenging activity upto 250 uM; format: functional
Summary of the method: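 Photometric reaction with stable DPPH free radical in microplate format, compounds up to 250 µM.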

[6] = Superoxide anion radical scavenging activity upto 50 uM; format: functional
Summary of the method: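 Superoxide anion generated by xanthine oxidase oxidising hypoxanthine to uric acid; scavenging tested up to 50 µM.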

[7] = Cytotoxicity against mouse Hepa 1c1c7 cells upto 400 uM; format: cell-based
Summary of the method: (§1)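 Hepa 1c1c7 murine hepatoma cultures exposed in parallel with the QR induction assay; tested up to 400 µM for one hydroxanthone and up to 50 µM for the others; cytotoxicity judged alongside QR specific activity.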

[8] = Cytotoxicity against mouse Hepa 1c1c7 cells upto 50 uM; format: cell-based; summary of the method: as §1
[9] = target: T1, Aromatase; assay: Inhibition of human recombinant aromatase

Row | SMILES | IC50 [1] [µM] | inhibition [2] [%] | inhibition at 50 µM [3] [%] | inhibition at 50 µM [4] [%] | IC50 [9] [µM] | Activity [5] | Activity [6] | Activity [7] | Activity [8]
1 | O=c1cc(-c2ccccc2)oc2c1ccc1ccccc12 [ALPHA-NAPHTHOFLAVONE] | 0.0035 | – | – | – | – | – | – | – | –
2 | C[C@H]1C[C@H](O)[C@@H]2C(=O)c3c(O)cccc3O[C@]2(C)[C@H]1O [MONODICTYSIN B] | 23.3 | < 50 | – | 9 | – | inactive | inactive | – | Not Active
3 | COc1cc(O)c2c(c1)O[C@]1(C)[C@@H](O)[C@@H](C)C[C@H](O)[C@@H]1C2=O [MONODICTYSIN C] | 3 | < 50 | – | – | 28.3 | inactive | inactive | – | Not Active

Now from value to molecule, other results behind:

Row | IC50 [1] [µM] | inhibition [2] [%] | inhibition at 50 µM [3] [%] | inhibition at 50 µM [4] [%] | IC50 [9] [µM] | SMILES | Activity [5] | Activity [6] | Activity [7] | Activity [8]
4 | > 50 | < 50 | 28 | 25 | – | Cc1cc(O)c(C(=O)c2c(O)cccc2O)c(C(=O)O)c1 [MONODICTYPHENONE] | inactive | inactive | – | –
5 | > 50 | < 50 | 40 | 32 | – | Cc1cc(O)c2c(c1)O[C@]1(C)[C@@H](O)[C@@H](O)C[C@H](O)[C@@H]1C2=O [MONODICTYSIN A] | inactive | inactive | Not Active | –
6 | 34.8 | < 50 | – | 37 | – | Cc1cc(C(=O)O)c2c(=O)c3c(O)cccc3oc2c1 [MONODICTYXANTHONE] | inactive | inactive | – | –
